Laboratory results taken from ChEMBL document CHEMBL4196158, “New Class of Selective Estrogen Receptor Degraders (SERDs): Expanding the Toolbox of PROTAC Degrons” (ACS Med Chem Lett, 2018).
Active and inactive are the calls of the source. The rule behind the calls is not given here.

Tests used:
[1] = biological target: T1, Estrogen receptor (Homo sapiens) (UniProt P03372); assay: Displacement of [3H]estradiol from human full length ERalpha after 18 to 24 hrs by scintillation counting method
T1 sequence (whole entry): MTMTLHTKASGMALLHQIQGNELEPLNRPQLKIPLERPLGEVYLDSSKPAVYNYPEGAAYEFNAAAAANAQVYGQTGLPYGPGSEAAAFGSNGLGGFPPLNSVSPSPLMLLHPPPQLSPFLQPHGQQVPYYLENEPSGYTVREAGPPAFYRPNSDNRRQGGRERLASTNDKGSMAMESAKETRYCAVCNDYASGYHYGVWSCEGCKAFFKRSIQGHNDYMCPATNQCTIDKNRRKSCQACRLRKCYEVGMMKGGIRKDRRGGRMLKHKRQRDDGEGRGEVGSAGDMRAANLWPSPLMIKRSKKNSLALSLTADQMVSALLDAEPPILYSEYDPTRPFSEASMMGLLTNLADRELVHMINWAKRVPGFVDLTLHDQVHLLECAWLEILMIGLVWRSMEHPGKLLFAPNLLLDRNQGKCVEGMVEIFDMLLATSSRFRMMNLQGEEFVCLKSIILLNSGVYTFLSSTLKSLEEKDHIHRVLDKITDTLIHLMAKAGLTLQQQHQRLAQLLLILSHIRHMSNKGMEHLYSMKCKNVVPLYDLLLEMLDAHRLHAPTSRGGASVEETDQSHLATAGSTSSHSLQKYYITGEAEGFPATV

MCF7 [2] = assay: Antiproliferative activity against human MCF7 cells assessed as cell proliferation after 6 days by MTT assay relative to control; format: functional; design: concentration or dose not given beside the values
Outline: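 MCF-7 cells kept in complete medium, dosed across a concentration range (log scale ~10^-11 to 10^-5 M) for 6 days; cell density read by MTT. Average ± SEM of 4 measurements, n = 3 unless noted. IC50 taken from dose-response. Efficacy given as relative proliferation rate at highest dose versus vehicle, with the fulvestrant level set to zero.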

[3] = Proteolysis targeting chimera activity in human MCF7 cells assessed as induction of E3 ubiquitin ligase-mediated ERalpha degradation by proteasome after 24 hrs by in-cell Western assay; format: cell-based; conditions: MCF7, 24 h
Outline: (§1)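 MCF-7 cells in stripped medium were dosed across a concentration range (log ~10^-11 to 10^-5 M) for 24 h, and ERα was quantified by in-cell Western. Average ± SEM of 4 measurements, n = 3 unless noted. IC50 derived from the dose-response curve. Efficacy is the ERα level at the highest dose, as % of vehicle control.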

MCF7 [4] = assay: Proteolysis targeting chimera activity in human MCF7 cells assessed as induction of E3 ubiquitin ligase-mediated ERalpha level after 24 hrs by in-cell Western assay relative to control; format: cell-based; design: concentration or dose not given beside the values; outline: as §1
[5] = biological target: T1, Estrogen receptor (Homo sapiens); assay: Antagonist activity at ERalpha in human […] assessed as inhibition of estradiol-induced PgR gene expression level at 3 uM after 24 hrs by qRT-PCR method; format: cell-based
Outline: (§2)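 MCF-7 cells exposed 24 h to 3 µM compound with or without 1 nM estradiol (E2); transcript levels of PgR, pS2 and GREB1 quantified by qRT-PCR.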

[6] = biological target: T1, Estrogen receptor (Homo sapiens); assay: Antagonist activity at ERalpha in human […] assessed as inhibition of estradiol-induced pS2 gene expression level at 3 uM after 24 hrs by qRT-PCR method; format: cell-based; outline: as §2
[7] = biological target: T1, Estrogen receptor (Homo sapiens); assay: Antagonist activity at ERalpha in human […] assessed as inhibition of estradiol-induced GREB1 gene expression level at 3 uM after 24 hrs by qRT-PCR method; format: cell-based; outline: as §2
MCF7 [8] = assay: Antiproliferative activity against human MCF7 cells after 6 days by MTT assay; conditions: MCF7, 144 h
MCF7 [9] = assay: Proteolysis targeting chimera activity in human MCF7 cells assessed as induction of E3 ubiquitin ligase-mediated ERalpha level after 24 hrs by in presence of proteasome inhibitor MG132 by in-cell Western assay; format: cell-based

| Structure (SMILES) | RBA [1] | Activity (MCF7 [2]) | IC50 [3] | Activity (MCF7 [4]) | inhibition [5] | inhibition [6] | inhibition [7] | IC50 (MCF7 [8]) | Activity (MCF7 [9]) |
| --- | --- | --- | --- | --- | --- | --- | --- | --- | --- |
| O=C(NCCCOc1ccc(C(=C2C3CC4CC(C3)CC2C4)c2ccc(O)cc2)cc1)C12CC3CC(CC(C3)C1)C2 | 26% | 13% | 3 nM | 42% | Active | Active | Active | 9 nM |  |
| O=C(NCCCCOc1ccc(C(=C2C3CC4CC(C3)CC2C4)c2ccc(O)cc2)cc1)C1CCC1 | 70% | 15% |  | 69% |  |  |  | 3 nM |  |
| O=C(NCCCCOc1ccc(C(=C2C3CC4CC(C3)CC2C4)c2ccc(O)cc2)cc1)C1CCCCCC1 | 30% | 15% |  | 76% |  |  |  | 5 nM |  |
| CC(C)(C)OC(=O)N[C@@H](Cc1ccccc1)C(=O)NCCCCOc1ccc(C(=C2C3CC4CC(C3)CC2C4)c2ccc(O)cc2)cc1 | 14% | 25% | 307 nM | 71% |  |  |  | 7 nM |  |
| O=C(NCCCCOc1ccc(C(=C2C3CC4CC(C3)CC2C4)c2ccc(O)cc2)cc1)C12CC3CC(CC(C3)C1)C2 | 11% | 13% | 6 nM | 51% |  |  |  | 13 nM |  |
| O=C(NCCCCOc1ccc(C(=C2C3CC4CC(C3)CC2C4)c2ccc(O)cc2)cc1)C1CCC(F)(F)CC1 | 30% | 20% |  | 67% |  |  |  | 4 nM |  |
| O=C(NCCCCOc1ccc(C(=C2C3CC4CC(C3)CC2C4)c2ccc(O)cc2)cc1)C12CC3CC(CC1C3)C2 | 17% | 42% | 2 nM | 71% |  |  |  | 12 nM |  |
| CC(C)C[C@H](NC(=O)OC(C)(C)C)C(=O)NCCCCOc1ccc(C(=C2C3CC4CC(C3)CC2C4)c2ccc(O)cc2)cc1 | 14% | 20% | 636 nM | 56% |  |  |  | 36 nM |  |
| O=C(NCCCCOc1ccc(C(=C2C3CC4CC(C3)CC2C4)c2ccc(O)cc2)cc1)C1CCCCC1 | 28% | 13% | 0.4 nM | 35% |  |  |  | 0.6 nM | inactive |
| O=C(NCCOc1ccc(C(=C2C3CC4CC(C3)CC2C4)c2ccc(O)cc2)cc1)C12CC3CC(CC(C3)C1)C2 | 21% | 16% |  | 76% |  |  |  | 17 nM |  |
| O=C(NCCCCOc1ccc(C(=C2C3CC4CC(C3)CC2C4)c2ccc(O)cc2)cc1)[C@H]1CC[C@H](C(F)(F)F)CC1 | 10% | 13% | 2 nM | 31% | Active | Active | Active | 0.5 nM |  |
| CC12CC3CC(C)(C1)CC(C(=O)NCCCCOc1ccc(C(=C4C5CC6CC(C5)CC4C6)c4ccc(O)cc4)cc1)(C3)C2 | 6% | 57% | 10 nM | 42% |  |  |  | 5 nM |  |
| CC(C)(C)OC(=O)N[C@@H](Cc1c[nH]c2ccccc12)C(=O)NCCCCOc1ccc(C(=C2C3CC4CC(C3)CC2C4)c2ccc(O)cc2)cc1 | 20% | 16% | 0.5 nM | 45% | Active | Active | Active | 16 nM |  |
| O=C(NCCCCOc1ccc(C(=C2C3CC4CC(C3)CC2C4)c2ccc(O)cc2)cc1)[C@@H]1C[C@@H]2C=C[C@H]1C2 | 37% | 42% | 0.5 nM | 53% |  |  |  | 9 nM |  |
| C[C@]12CC[C@@H]3c4ccc(O)cc4C[C@@H](CCCCCCCCC[S+]([O-])CCCC(F)(F)C(F)(F)F)[C@H]3[C@@H]1CC[C@@H]2O (stereo partly specified) [FULVESTRANT] | 61% | 0% | < 0.1 nM | 9% |  |  |  | < 0.1 nM |  |
